Among the data in ChEMBL document CHEMBL1150379, “Synthesis and antiproliferative activity of imidazole and imidazoline analogs for melanoma” (Bioorg Med Chem Lett, 2008) are IC50 values, retold here.

A short description of test [1]: Antiproliferative activity against mouse B16-F1 cells after 48 hrs by SRB assay. The test is classed as functional, cell-based. Conditions: B16-F1, 48 h. Summed up:
(§1)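 Cells seeded in round-bottom 96-well plates and exposed to a wide range of concentrations for 48 h. Fixed with 10% trichloroacetic acid, washed five times with water, air-dried overnight, then stained with sulforhodamine B. Total protein read at 560 nm. IC50 is the concentration inhibiting growth by 50% relative to DMSO-treated controls, obtained by nonlinear regression.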

In the next test the test system is A-375. Description: Antiproliferative activity against human A375 cells after 48 hrs by SRB assay. The test is classed as functional, cell-based. Conditions: A-375, 48 h. Summed up: as §1
Test [2] is described as follows: Antiproliferative activity against fibroblast cells after 48 hrs by SRB assay. The test is classed as cell-based. The method, boiled down:
as §1

For `CCCCCCCCCCCCCCNC(=O)[C@@H]1CNC(c2ccccc2)=N1`, the IC50 in test [1] was determined as 7.2 µM; with A-375, 7.1 µM; in test [2] it was 17.3 µM.

For `CCCCCCCCCCCCCCCCCCNC(=O)c1c[nH]c(-c2ccccc2)n1`, the IC50 in test [1] is over 30 µM; in the test with A-375, 20.7 µM; in test [2] it was 47.4 µM.

Take `CCCCCCCCC/C=C/CCCCCCCNC(=O)c1c[nH]c(-c2ccccc2)n1`: the 50% inhibitory concentration (IC50) in test [1] was determined as 31.6 µM; in the test on A-375 it was 16.1 µM; in test [2] it was 23.9 µM.

In the case of `COc1cc(C2=N[C@H](C(=O)N(C)OC)CN2)cc(OC)c1OC`, the half-maximal inhibitory concentration (IC50) (in test [1]; with A-375; in test [2]) was over 20 µM throughout.

With `CCCCCCCCCCCCNC(=O)c1c[nH]c(-c2ccccc2)n1`, the IC50 is 30 µM in test [1] and over 30 µM with A-375.

Turning to `CCCCCCCCCCCCCCCCNC(=O)[C@@H]1CNC(c2cc(OC)c(OC)c(OC)c2)=N1`, the results for the IC50 (in test [1]; in the test on A-375; in test [2]) were 3.8 µM, 4.1 µM and 13.3 µM, respectively.

Turning to `O=C(Nc1ccc(Br)cc1)c1c[nH]c(-c2ccccc2)n1`, the IC50 (in test [1]; in the test on A-375) was over 30 µM each time.

For the molecule `CCCCCCCCCCCCCCCCNC(=O)[C@@H]1CNC(c2ccccc2)=N1`, the IC50 in test [1] was found to be 5.7 µM; with A-375 it was 10.5 µM; in test [2], 59.6 µM.

With `CCCCCCCCCCCCCCCCNC(=O)[C@@H]1CNC(c2ccc(NC(C)=O)cc2)=N1`, the IC50 in test [1] came to 2.4 µM; in the test with A-375, 4.6 µM; in test [2] it was 14.8 µM.

For `CCCCCCCCCCCCCCCCNC(=O)[C@@H]1CNC(Cc2cc(OC)c(OC)c(OC)c2)=N1`, the figures for the IC50 (in test [1]; in the test with A-375; in test [2]) were 4 µM, 3.9 µM and 15.8 µM, respectively.

For `CCCCCCCCCCCCCCCCNC(=O)[C@@H]1CSC(Cc2ccc(NC(C)=O)cc2)N1` (stereo partly specified), the IC50 in test [1] is 171 µM; with A-375, 191 µM; in test [2], over 100 µM.

Consider `CC(=O)Nc1ccc(CC2N[C@H](C(=O)Nc3ccc4c(c3)Cc3ccccc3-4)CS2)cc1` (stereo partly specified), for which the IC50 in test [1] amounted to 4 µM; with A-375 it was 6.1 µM; in test [2], 15.3 µM.

On to `CCCCCCCCCCCCCCCCNC(=O)[C@H]1CC[C@@H](c2ccccc2)N1`, for which the values for the IC50 (in test [1]; with A-375; in test [2]) were 11.5 µM, 13.7 µM and 46.6 µM, respectively.

Take `CCCCCCCCCCCCCCCCNC(=O)[C@@H]1CSC(Cc2ccccc2)N1` (stereo partly specified): the figures for the 50% inhibitory concentration (IC50) (in test [1]; in the test with A-375; in test [2]) were 6.5 µM, 8.1 µM and 15.3 µM, respectively.

Regarding `CCCCCCCCCCCCCCCCCCNC(=O)[C@@H]1CNC(c2ccccc2)=N1`, the IC50 in test [1] amounted to 50.5 µM; in the test with A-375, 54.3 µM; in test [2], 111 µM.

As for `CCCCCCCCC/C=C/CCCCCCCNC(=O)[C@@H]1CNC(c2ccccc2)=N1`, the IC50 worked out at 12 µM in test [1], 8.3 µM in the test with A-375 and 24.6 µM in test [2].

As for `CCCCCCCCC/C=C/CCCCCCCNC(=O)[C@@H]1CSC(Cc2ccccc2)N1` (stereo partly specified), the results for the IC50 (in test [1]; in the test with A-375; in test [2]) were 11.6 µM, 10.3 µM and 15.5 µM, respectively.

For the molecule `O=C(Nc1ccc2c(c1)Cc1ccccc1-2)[C@@H]1CSC(Cc2ccccc2)N1` (stereo partly specified), the IC50 is 118 µM in test [1], 174 µM in the test on A-375 and over 100 µM in test [2].

As for `CCCCCCCCCCCCCCNC(=O)c1c[nH]c(-c2ccccc2)n1`, the IC50 in test [1] turned out to be 38.2 µM; in the test on A-375, 18.7 µM; in test [2], 42.7 µM.

Turning to `CCCCCCCCCCCCCCCCNC(=O)c1c[nH]c(-c2ccccc2)n1`, the values for the IC50 (in test [1]; in the test on A-375; in test [2]) were 39.7 µM, 16.5 µM and 27.9 µM, respectively.

Regarding `CCCCCCCCCCNC(=O)c1c[nH]c(-c2ccccc2)n1`, the IC50 (in test [1]; with A-375) was over 30 µM throughout.

As for `CCCCCCCCCCCCCCCCNC(=O)[C@@H]1CSC(C(C)c2ccccc2)N1` (stereo partly specified), the IC50 in test [1] is 12.2 µM; in the test on A-375, 13.1 µM; in test [2] it was 55.7 µM.

For the molecule `CCCCCCCCC/C=C/CCCCCCCNC(=O)[C@@H]1CSC(C(C)c2ccccc2)N1` (stereo partly specified), the results for the IC50 (in test [1]; with A-375; in test [2]) were 16.5 µM, 21.2 µM and 237 µM, respectively.

On to `CN(C)/N=N/c1[nH]cnc1C(N)=O` [DACARBAZINE], for which the IC50 (in test [1]; with A-375) was over 100 µM each time.

Take `CNC(=O)c1cc(Oc2ccc(NC(=O)Nc3ccc(Cl)c(C(F)(F)F)c3)cc2)ccn1` [SORAFENIB]: the IC50 in test [1] stood at 4.9 µM; in the test with A-375, 5.4 µM; in test [2], 15.1 µM.
